Source: the array DNA melting data of Ke et al. (doi:10.1101/2024.01.08.574731)

Tests used:
[1] = folding enthalpy; higher = less favourable; fluorescence melt of hairpins on a sequencing array, two-state fit; conditions: sodium 0.088 M
Method in brief: (§1)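 Library hairpins on a sequenced MiSeq flow cell carried annealed Cy3 and quencher oligos, and their Cy3 fluorescence was imaged in 50 mM Na-HEPES pH 8.0 with 25 mM NaCl, in 2.5 °C steps up to 60 °C. Signals were normalised to Cy3 before quenching and to control constructs. Melting temperature and folding enthalpy were obtained from bootstrapped two-state fits, combined by inverse-variance weighting across four replicates, and the fitted temperatures were then raised by 9.35 °C to match UV melts.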

[2] = melting temperature; fluorescence melt of hairpins on a sequencing array, two-state fit, raised by 9.35 °C to match UV melts; conditions: sodium 0.088 M
Method in brief: as §1

Sequence | folding enthalpy [1] | Tm [2]
GGGACTGGAAACAGTCTC (.(((((....))))).) | -20.6 kcal/mol | 51.7 °C
GGTGAAGGAAACCTCACC (((((.(....).))))) | -29.6 kcal/mol | 46.2 °C
GTGGGCGGAAACGCCTGC (..((((....))))..) | -13.2 kcal/mol | 47 °C
GATCTGAAACAGATC ((((((...)))))) | -31.6 kcal/mol | 46.3 °C
GCACAAGGAAACTTGTAC (.(((((....))))).) | -20.6 kcal/mol | 32.9 °C
GAAACCGGAAACGATTTC ((((.((....)).)))) | -28.9 kcal/mol | 34 °C
GATCCAGTAGTGGATC ((((((....)))))) | -32 kcal/mol | 54.2 °C
GGCATTCGAAAGAACGCC (((.(((....))).))) | -45.2 kcal/mol | 50.6 °C
GTGGGTGGAAACGCTCAC (((.(.(....).).))) | -33 kcal/mol | 40.6 °C
GGTACCCGAAAGGGACC (((.(((....)))))) | -25.9 kcal/mol | 54.5 °C
GGGGACGAAAGTCGGCCC ((((((....)))..))) | -27.2 kcal/mol | 56.4 °C
GCACAGAAATGTGC (((((....))))) | -33.9 kcal/mol | 57.2 °C
GGTATCGGAAACGATGCC ((.((((....)))).)) | -37.9 kcal/mol | 54.6 °C
GCCCGCGAAAGCGTTGGC ((((((....)))..))) | -23.2 kcal/mol | 56.2 °C
GGGAGGGAAACCTCCC ((((((....)))))) | -32 kcal/mol | 65.8 °C
GGGTGTGGAAACATACCC ((((.((....)).)))) | -45.6 kcal/mol | 52.1 °C
GGCCCCCGAAAGGGCGCC (((.(((....))).))) | -24.8 kcal/mol | 58.3 °C
GACCACGAAAGTGTGTC ((((((....))).))) | -27.3 kcal/mol | 52.9 °C
GACCACGGAAACGTGATC ((.((((....)))).)) | -19.9 kcal/mol | 43.3 °C
GATCACAGTAGTGATC ((((((....)))))) | -40.1 kcal/mol | 59 °C
GCGGCCGAAAGGCTTCGC ((((((....)))..))) | -17.1 kcal/mol | 53.5 °C
GGTATCGAAAGATAACC ((((((....))).))) | -21.5 kcal/mol | 40.8 °C
GGCATGCGAAAGCACGCC (((.(((....))).))) | -27.3 kcal/mol | 63.4 °C

Sequence | folding enthalpy [1] | Tm [2]
GATCAATATTTTGATC ((((((....)))))) | -35.6 kcal/mol | 45.6 °C
GTCTCAGCGAAAGCTGAC (((..(((....)))))) | -8.27 kcal/mol | 36.2 °C
GGGACCGGAAACGACCCC (((..((....))..))) | -25.2 kcal/mol | 35.5 °C
GGGGGCGAAAGCCTGCCC ((((((....)))..))) | -13.7 kcal/mol | 43.8 °C
GCAGATCGAAAGATTTGC (((.(((....))).))) | -43.6 kcal/mol | 52.1 °C
GCACCCGAAAGGGCGTGC ((((((....)))..))) | -29.6 kcal/mol | 51.2 °C
GGTCTTGGAAACAAGGCC ((.((((....)))).)) | -48.6 kcal/mol | 54.7 °C
GAGAACGAAAGTTGTCTC ((((((....)))..))) | -27.2 kcal/mol | 43.5 °C
GCAGTCGAAAGACGTGC ((((((....))).))) | -17.4 kcal/mol | 51.8 °C
GGCGGAGCGAAAGCTGCC (((..(((....)))))) | -17 kcal/mol | 52.3 °C
GGGAGTCGAAAGACACCC (((.(((....))).))) | -30 kcal/mol | 56.9 °C
GGATTGGGAAACCAATCC (((((((....))))))) | -48.6 kcal/mol | 60.2 °C
GATCAATGTTTTGATC ((((((....)))))) | -29.4 kcal/mol | 47 °C
GATCACGAAAGTGCATC ((((((....))).))) | -21.4 kcal/mol | 42.8 °C
GCAGCCGAAAGGCAGTGC ((((((....)))..))) | -17.4 kcal/mol | 50.6 °C
GCTGTGGGAAACTACAGC (((((.(....).))))) | -41.4 kcal/mol | 53.1 °C
GATCCAACCTTGGATC ((((((....)))))) | -51.5 kcal/mol | 51.5 °C
GGAACAGCGAAAGCTTCC (((..(((....)))))) | -18.4 kcal/mol | 35.5 °C
GGAACACGAAAGTGTCC (((.(((....)))))) | -23.5 kcal/mol | 52 °C
GATCTACACTTAGATC ((((((....)))))) | -44.7 kcal/mol | 43.4 °C
GCTTATGGAAACATAGGC ((.((((....)))).)) | -32.8 kcal/mol | 41.6 °C
GTCTCCGGAAACGGAGGC (.(((((....))))).) | -25.2 kcal/mol | 61.7 °C
GGAGGAGGAAACTTCTCC ((((.((....)).)))) | -35.9 kcal/mol | 45.2 °C

Sequence | folding enthalpy [1] | Tm [2]
GTTTTCGGAAACGAAGAC ((.((((....)))).)) | -28.8 kcal/mol | 42.5 °C
GGTGCTGGAAACAACACC ((((.((....)).)))) | -37.6 kcal/mol | 46 °C
GGGAGCCGAAAGGCACCC (((.(((....))).))) | -29.5 kcal/mol | 67.1 °C
GGCTACGAAAGTAGGCC ((((((....))).))) | -17.3 kcal/mol | 57.6 °C
GTGAAGGGAAACTTTCAC (((((.(....).))))) | -24.8 kcal/mol | 40.2 °C
GTAGTTCGAAAGAAATAC (((.(((....))).))) | -29.2 kcal/mol | 42.2 °C
GGTTATACGAAAGTAACC (((..(((....)))))) | -14.7 kcal/mol | 38.1 °C
GATCGAGTTTTCGATC ((((((....)))))) | -41.8 kcal/mol | 54.2 °C
GCTCCGGGAAACCAGAGC ((((.((....)).)))) | -31.9 kcal/mol | 47 °C
GCCCACGGAAACGCGAGC ((.(.((....)).).)) | -14.7 kcal/mol | 28 °C
GCCCCATCGAAAGATGGC (((..(((....)))))) | -7.75 kcal/mol | 37.9 °C
GCGACCACTCGC ((((....)))) | -25.4 kcal/mol | 47 °C
GATCTTCTGAAAGATC ((((((....)))))) | -25.4 kcal/mol | 42.1 °C
CGCGTCGGAAACGAGGCG (((.(((....))).))) | -46.5 kcal/mol | 60.9 °C
GCGACGGGAAACCACCGC (((..((....))..))) | -25.4 kcal/mol | 40.2 °C
GCTGTGCGAAAGCAGCGC ((..(((....)))..)) | -21 kcal/mol | 57.1 °C
CGCTCGGAAACGATAGCG ((((((....)))..))) | -30.9 kcal/mol | 46.9 °C
GCGAGAGAAATCTCGC ((((((....)))))) | -32.3 kcal/mol | 66.8 °C
GCACACGAAAGTGGCTGC ((((((....)))..))) | -20.7 kcal/mol | 54.3 °C
GACGGCGAAAGCCGTGTC ((((((....)))..))) | -9.28 kcal/mol | 63.9 °C
GGTTAGGGAAACCTGACC (((.(((....))).))) | -33 kcal/mol | 48 °C
CGCCCGGAAACGGGAGCG ((((((....)))..))) | -15.3 kcal/mol | 55.3 °C
GCGACGTTCGC ((((...)))) | -17.3 kcal/mol | 48 °C

Sequence | folding enthalpy [1] | Tm [2]
GCCAACGAAAGTTCTGGC ((((((....)))..))) | -24.9 kcal/mol | 38 °C
GGAAGCGAAAGCTGTTCC ((((((....)))..))) | -12.1 kcal/mol | 36.5 °C
GCCGCAGGAAACCACGGC ((((..(....)..)))) | -20.4 kcal/mol | 42.1 °C
GTTTCTGGAAACAGGAAC (((.(((....))).))) | -30.4 kcal/mol | 43.6 °C
GTCACCGAAAGGTGGAC ((((((....))).))) | -14.1 kcal/mol | 54.2 °C
GTACATGGAAACGTGTAC (((((.(....).))))) | -32.1 kcal/mol | 45.8 °C
GTTCTCGAAAGAGACAAC ((((((....)))..))) | -11.6 kcal/mol | 30.6 °C
GCATTCGAAAGAAGGTGC ((((((....)))..))) | -22.2 kcal/mol | 36.7 °C
GGTTTCGGAAACGAAGTC (..((((....))))..) | -10.3 kcal/mol | 26.4 °C
GCCGGGCGAAAGCGAGGC (((..((....))..))) | -43.3 kcal/mol | 66.1 °C
GACTACGGAAACGTGGTC (((.(((....))).))) | -42.8 kcal/mol | 52 °C
GCGAGCGCGAAAGCGCGC (((..(((....)))))) | -7.4 kcal/mol | 59.9 °C
GATCGTAAAGACGATC ((((((....)))))) | -31.4 kcal/mol | 51.1 °C
GATCTCCAATGAGATC ((((((....)))))) | -34.2 kcal/mol | 51.3 °C
GGTAAGGCGAAAGCCACC (((..(((....)))))) | -15.3 kcal/mol | 43.7 °C
GATCGAGTGGTCGATC ((((((....)))))) | -8.38 kcal/mol | 53.9 °C
GATGCGGGAAACTGCATC (((((.(....).))))) | -42.6 kcal/mol | 54.7 °C
GGCTCCGAAAGGACAGCC ((((((....)))..))) | -23.1 kcal/mol | 50.6 °C
GTCGAGGAAACTCGAC ((((((....)))))) | -45.2 kcal/mol | 63.3 °C
GCGGCAGGAAACCACCGC ((((..(....)..)))) | -25.9 kcal/mol | 45.2 °C
GATCCCTAGAGGGATC ((((((....)))))) | -40.2 kcal/mol | 59 °C
GCAGGTTCGAAAGAATGC (((..(((....)))))) | -11.1 kcal/mol | 30.9 °C
GATCTGGGCCAGATC ((((((...)))))) | -51.8 kcal/mol | 53.2 °C
